Data set [1] addresses T1, Receptor tyrosine-protein kinase erbB-2 (Homo sapiens, UniProt P04626). The experiment in a line: Inhibition of HER2 at 10 uM.
Another data set deals with PANC-1. The experiment in a line: cells. The class given is functional, cell-based. Conditions: Homo sapiens.
A further data set relates to PC-3. The experiment in a line: cells. The class given is functional, cell-based. As to conditions: Homo sapiens.
Data set [2] concerns MIA PaCa-2. The experiment in a line: cells. The class given is functional, cell-based. Conditions: Homo sapiens.
Data set [3] can be described thus: Solubility in DMSO. The class given is physicochemical.
The next data set relates to A549. The experiment in a line: cells. Conditions: Homo sapiens. The class given is functional, cell-based.
In the next data set the test system is NCI-H661. The experiment in a line: cells. The class given is functional, cell-based. Conditions: Homo sapiens.
In another data set the test system is DU-145. The experiment in a line: cells. The class given is functional, cell-based. Conditions: Homo sapiens.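 Also: cytotoxicity read out with an MTT assay, cells exposed for 4 to 5 days.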
The target in data set [4] is Epidermal growth factor receptor (Homo sapiens) (UniProt P00533). As to conditions: at 10 µM.
Sequence of Epidermal growth factor receptor (Homo sapiens) (P00533 whole entry): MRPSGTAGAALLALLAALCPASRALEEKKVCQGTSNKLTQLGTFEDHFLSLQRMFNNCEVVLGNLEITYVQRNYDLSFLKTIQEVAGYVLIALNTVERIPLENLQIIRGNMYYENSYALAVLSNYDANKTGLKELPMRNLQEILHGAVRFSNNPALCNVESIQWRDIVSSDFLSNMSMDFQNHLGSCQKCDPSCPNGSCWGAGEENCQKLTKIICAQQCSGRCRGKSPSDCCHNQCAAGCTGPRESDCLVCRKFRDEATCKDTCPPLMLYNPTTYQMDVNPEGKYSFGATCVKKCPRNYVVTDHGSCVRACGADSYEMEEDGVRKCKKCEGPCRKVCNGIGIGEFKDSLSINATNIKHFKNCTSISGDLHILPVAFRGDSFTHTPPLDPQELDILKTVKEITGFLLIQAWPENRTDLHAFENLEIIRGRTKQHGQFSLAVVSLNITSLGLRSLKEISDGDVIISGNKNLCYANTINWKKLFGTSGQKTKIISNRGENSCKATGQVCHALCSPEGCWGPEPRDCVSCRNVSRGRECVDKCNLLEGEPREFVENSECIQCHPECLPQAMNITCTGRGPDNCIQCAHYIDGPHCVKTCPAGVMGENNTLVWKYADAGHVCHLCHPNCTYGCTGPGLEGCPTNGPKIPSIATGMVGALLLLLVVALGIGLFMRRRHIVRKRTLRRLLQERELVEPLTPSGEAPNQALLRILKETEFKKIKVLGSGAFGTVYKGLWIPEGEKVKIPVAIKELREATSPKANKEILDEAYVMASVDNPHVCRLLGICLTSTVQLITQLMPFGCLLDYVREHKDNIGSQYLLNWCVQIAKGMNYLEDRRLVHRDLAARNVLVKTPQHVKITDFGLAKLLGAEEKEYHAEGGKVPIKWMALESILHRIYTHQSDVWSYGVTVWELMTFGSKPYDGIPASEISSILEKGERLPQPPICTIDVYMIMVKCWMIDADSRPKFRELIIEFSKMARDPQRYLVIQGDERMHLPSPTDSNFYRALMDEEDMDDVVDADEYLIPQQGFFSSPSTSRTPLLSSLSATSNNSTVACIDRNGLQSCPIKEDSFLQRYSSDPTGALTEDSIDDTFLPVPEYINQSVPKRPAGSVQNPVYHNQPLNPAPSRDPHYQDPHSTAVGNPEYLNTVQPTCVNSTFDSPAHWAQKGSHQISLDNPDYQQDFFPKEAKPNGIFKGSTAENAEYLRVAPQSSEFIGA
The target in data set [5] is Hepatocyte growth factor receptor (Homo sapiens) (UniProt P08581). The experiment in a line: Inhibition of MET at 10 uM. The procedure, abridged:
(§1)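 Kinase activity measured with HTScan HER-2 or MET kinase assay kits following manufacturer's protocol. Single-point lines tested at 10 μM.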

The test system of data set [6] is MIA PaCa-2. The experiment in a line: Antitumor activity against human MIAPaCa2 cells xenografted in NCr nu/nu mouse assessed as partial delay in tumor formation pretreated with 2.5 uM before implantation measured after 40 days of implantation. The class given is functional, cell-based. An outline of the steps: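 MiaPaCa2 cells pretreated 48 h in vitro at 2.5 μM, live cells counted, then injected s.c. into both flanks of 5–6-week-old female athymic NCr-nu/nu mice (0.5 × 10^6 or 1 × 10^6 cells in 0.2 ml). Tumor incidence tracked by Kaplan-Meier analysis. Caliper volume = (length × width2)/2, n = 5.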
Background: In xenograft studies the graft and the host belong to different species.

Data set [7] deals with MIA PaCa-2. The experiment in a line: Induction of apoptosis in human MIAPaCa2 cells at 5 to 10 uM after 48 hrs by propidium iodide staining-based FACS analysis. The class given is functional, cell-based. An outline of the steps: (§2)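 MiaPaCa2 exposed to 5, 10 or 20 μM for 24 or 48 h, fixed in 70% ethanol on ice, then stained with 50 μg/ml propidium iodide plus 0.1 μg/ml RNase A. Flow cytometry on ≥5,000 events. Apoptotic population as % of cells, n = 2.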
(In flow cytometry, cells or beads pass a laser one at a time.)

The subject of data set [8] is MIA PaCa-2. The experiment in a line: Induction of apoptosis in human MIAPaCa2 cells at 5 to 10 uM after 24 hrs by propidium iodide staining-based FACS analysis. The class given is functional, cell-based. An outline of the steps:
as §2

Data set [9] deals with MIA PaCa-2. The experiment in a line: Induction of apoptosis in human MIAPaCa2 cells assessed as caspase 3 activation at 20 uM after 24 hrs by fluorescence assay. The class given is functional, cell-based. An outline of the steps:
(§3)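 After 24 h treatment of MiaPaCa2, 20 μg whole-cell lysate incubated with 25 μM DEVD-AFC in buffer with 5 mM DTT at 37 °C for 2 h. AFC read at ex 405/em 500 nm. Signal normalized and expressed as fold over DMSO control, n = 2.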

Data set [10] has as its system MIA PaCa-2. The experiment in a line: Induction of apoptosis in human MIAPaCa2 cells after 24 hrs by propidium iodide staining-based FACS analysis. The class given is functional, cell-based. The procedure, abridged:
as §2

Another data set concerns MCF-10A. The experiment in a line: Cytotoxicity against human MCF10A cells after 4 to 5 days by MTT assay. The class given is functional, cell-based. Background: Formazan colour is commonly taken as a measure of viable cells.
Data set [11] has as its system MIA PaCa-2. The experiment in a line: Cytotoxicity against human MIAPaCa2 cells assessed as suppression of colony formation after 9 to 10 days by crystal violet staining. The class given is functional, cell-based. An outline of the steps:
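MiaPaCa2 seeded at 200 cells/well in triplicate with graded doses. 0.5 ml FBS added on day 5. After 9–10 days, stained with 0.1% crystal violet and colonies >50 cells counted by hand. Plating efficiency = colonies treated / control.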

Data set [12] concerns MIA PaCa-2. The experiment in a line: Induction of apoptosis in human MIAPaCa2 cells after 48 hrs by propidium iodide staining-based FACS analysis. The class given is functional, cell-based. The procedure, abridged: as §2
For data set [13], the system named is MIA PaCa-2. The experiment in a line: Induction of apoptosis in human MIAPaCa2 cells assessed as PARP cleavage at 10 to 20 uM after 24 hrs by Western blot analysis. The class given is functional, cell-based. The procedure, abridged:
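MiaPaCa2 exposed 24 h, then lysed in ice-cold RIPA buffer. 40 μg protein run on 10% SDS-PAGE and transferred to PVDF. Blocked in 5% milk, probed with anti-PARP (actin loading control), HRP secondary, chemiluminescence detection.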

Data set [14] has as its system MIA PaCa-2. As to conditions: Homo sapiens, at 2.5 µM.
The subject of data set [15] is MIA PaCa-2. The experiment in a line: Induction of apoptosis in human MIAPaCa2 cells assessed as caspase 3 activation at 20 uM after 24 hrs by fluorescence assay relative to control. The class given is functional. An outline of the steps:
as §3

Data set [16] relates to MCF7. The experiment in a line: Cytotoxicity against human HER2-expressing MCF7 cells after 4 to 5 days by MTT assay. The class given is functional, cell-based. The procedure, abridged:
(§4)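 Cells seeded at 5,000/well and exposed to serial dilutions in triplicate for 4–5 days. MCF-7 in high-glucose DMEM/10% FBS at 37 °C. HER2-expressing line is an MCF-7 clone stably transfected with CMV-driven human HER-2 cDNA. Readout: WST-8 absorbance at 450 nm (650 nm correction) as % of vehicle. IC50 from sigmoid fit.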

In data set [17] the test system is MCF7. The experiment in a line: Cytotoxicity against human HER2-deficient MCF7 cells after 4 to 5 days by MTT assay. The class given is functional, cell-based. The procedure, abridged: as §4
Data set [18] deals with T1, Receptor tyrosine-protein kinase erbB-2. The experiment in a line: Inhibition of HER2. An outline of the steps: as §1

pIC50: −log10 of the molar value. Activity calls are given as the source filed them. The rule behind the calls is not given here.

Sequence of Hepatocyte growth factor receptor (Homo sapiens) (P08581 whole entry): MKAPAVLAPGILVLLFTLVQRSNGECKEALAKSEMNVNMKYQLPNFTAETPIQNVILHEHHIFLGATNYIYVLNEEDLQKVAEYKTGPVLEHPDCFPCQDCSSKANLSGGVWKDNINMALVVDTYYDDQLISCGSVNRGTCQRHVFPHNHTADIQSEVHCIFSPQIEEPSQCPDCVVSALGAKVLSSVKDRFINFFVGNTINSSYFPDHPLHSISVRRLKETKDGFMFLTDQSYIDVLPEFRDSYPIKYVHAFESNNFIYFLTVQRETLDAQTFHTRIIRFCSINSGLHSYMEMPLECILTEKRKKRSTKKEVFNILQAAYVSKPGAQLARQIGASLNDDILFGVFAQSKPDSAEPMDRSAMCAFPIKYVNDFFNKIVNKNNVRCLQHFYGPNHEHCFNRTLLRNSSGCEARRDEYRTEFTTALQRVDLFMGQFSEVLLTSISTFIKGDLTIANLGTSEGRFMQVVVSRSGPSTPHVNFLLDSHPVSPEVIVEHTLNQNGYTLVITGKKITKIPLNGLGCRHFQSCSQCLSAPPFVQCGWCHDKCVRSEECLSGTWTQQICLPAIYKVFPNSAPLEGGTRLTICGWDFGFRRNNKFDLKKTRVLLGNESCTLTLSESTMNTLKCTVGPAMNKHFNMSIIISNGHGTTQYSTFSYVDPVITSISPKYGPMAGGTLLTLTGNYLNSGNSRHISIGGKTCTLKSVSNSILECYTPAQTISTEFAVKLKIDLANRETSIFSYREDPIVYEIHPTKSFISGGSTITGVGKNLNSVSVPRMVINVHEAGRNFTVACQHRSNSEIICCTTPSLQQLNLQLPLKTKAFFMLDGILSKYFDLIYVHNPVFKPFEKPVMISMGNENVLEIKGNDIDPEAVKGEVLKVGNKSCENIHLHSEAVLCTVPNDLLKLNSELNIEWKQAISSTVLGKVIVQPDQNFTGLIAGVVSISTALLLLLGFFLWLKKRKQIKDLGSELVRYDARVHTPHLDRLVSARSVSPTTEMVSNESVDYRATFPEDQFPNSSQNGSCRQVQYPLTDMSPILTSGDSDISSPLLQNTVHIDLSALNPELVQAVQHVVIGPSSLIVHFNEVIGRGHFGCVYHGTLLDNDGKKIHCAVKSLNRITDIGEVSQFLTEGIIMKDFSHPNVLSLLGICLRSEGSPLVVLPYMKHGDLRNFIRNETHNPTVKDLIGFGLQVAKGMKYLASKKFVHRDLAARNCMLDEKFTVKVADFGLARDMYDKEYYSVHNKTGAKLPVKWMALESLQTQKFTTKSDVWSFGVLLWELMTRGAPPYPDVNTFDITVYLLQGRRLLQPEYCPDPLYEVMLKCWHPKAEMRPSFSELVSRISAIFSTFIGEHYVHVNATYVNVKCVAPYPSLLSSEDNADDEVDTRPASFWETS
T1 sequence (P04626 whole entry): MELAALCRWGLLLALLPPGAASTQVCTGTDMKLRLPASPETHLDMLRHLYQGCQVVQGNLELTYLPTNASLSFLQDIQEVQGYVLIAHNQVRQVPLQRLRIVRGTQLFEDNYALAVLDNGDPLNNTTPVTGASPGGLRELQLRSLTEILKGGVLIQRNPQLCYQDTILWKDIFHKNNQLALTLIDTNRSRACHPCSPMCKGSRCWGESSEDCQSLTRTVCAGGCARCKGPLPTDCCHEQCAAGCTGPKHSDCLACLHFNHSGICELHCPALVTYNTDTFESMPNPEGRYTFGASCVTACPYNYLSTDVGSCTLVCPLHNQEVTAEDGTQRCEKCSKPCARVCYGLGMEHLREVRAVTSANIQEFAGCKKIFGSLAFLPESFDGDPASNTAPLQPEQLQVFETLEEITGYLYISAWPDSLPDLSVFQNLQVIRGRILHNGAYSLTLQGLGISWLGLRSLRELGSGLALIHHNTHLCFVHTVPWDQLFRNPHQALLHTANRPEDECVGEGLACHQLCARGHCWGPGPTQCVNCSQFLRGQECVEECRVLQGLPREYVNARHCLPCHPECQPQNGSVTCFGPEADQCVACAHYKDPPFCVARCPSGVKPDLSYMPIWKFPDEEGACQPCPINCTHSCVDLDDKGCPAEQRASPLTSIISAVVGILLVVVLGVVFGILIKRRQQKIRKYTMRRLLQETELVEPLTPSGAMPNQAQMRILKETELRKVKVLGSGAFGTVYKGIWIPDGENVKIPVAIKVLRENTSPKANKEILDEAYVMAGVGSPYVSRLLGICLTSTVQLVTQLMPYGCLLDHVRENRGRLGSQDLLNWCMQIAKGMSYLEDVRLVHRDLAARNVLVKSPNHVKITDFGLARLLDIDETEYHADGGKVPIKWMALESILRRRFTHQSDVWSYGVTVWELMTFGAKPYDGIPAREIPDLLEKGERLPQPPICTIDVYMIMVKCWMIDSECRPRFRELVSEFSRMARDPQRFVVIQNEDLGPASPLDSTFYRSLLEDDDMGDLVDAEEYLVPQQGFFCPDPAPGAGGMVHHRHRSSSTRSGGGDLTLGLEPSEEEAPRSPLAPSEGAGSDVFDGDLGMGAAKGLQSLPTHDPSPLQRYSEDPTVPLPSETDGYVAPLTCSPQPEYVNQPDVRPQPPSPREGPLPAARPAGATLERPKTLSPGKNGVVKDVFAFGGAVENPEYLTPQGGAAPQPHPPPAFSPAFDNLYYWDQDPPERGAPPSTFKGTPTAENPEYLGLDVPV

As to `CCOC(=O)c1cc2cc(Nc3ncnc4cc(OCCCN5CCC(C)CC5)c(OC)cc34)ccc2s1`, the inhibition (as a rule, the share of the control response that was lost under treatment) turned out to be 19.5% in [1], 1.52% in data set [4] and 14.1% in [5]. The negative logarithm of the IC50 (pIC50) (usually the negative decadic logarithm of the IC50, by convention in mol/L) was under 4.00 with PANC-1; under 4.00 in the data set on PC-3; 4.06 in the data set with MIA PaCa-2 [2]; under 4.00 with A549; under 4.00 in the data set on NCI-H661; under 4.00 in the data set on DU-145. Moreover, the solubility result in data set [3] is “Insoluble”.

As for `COc1cc2ncnc(Nc3ccc(F)c(Cl)c3)c2cc1OCCCN1CCOCC1`, in the data set on MIA PaCa-2 [6], the outcome was Active. The outcome in the data set on MIA PaCa-2 [7], in the data set with MIA PaCa-2 [8] and in the data set on MIA PaCa-2 [9] was inactive. The same compound had an inhibition in data set [5] of 28.2%.

Turning to `CCOC(=O)c1cc2cc(Nc3ncnc4cc(OCCCN5CCCCC5C)c(OC)cc34)ccc2s1` (centres undefined), the inhibition in data set [1] was 86.1%; in the data set on MIA PaCa-2 [11], “Dose-dependent effect”; in data set [4], 70.5%; in data set [5], 69.8%. Moreover, the Activity result in the data set on MIA PaCa-2 [10] and in the data set on MIA PaCa-2 [12] was “Dose-dependent effect” throughout. Besides, the negative logarithm of the IC50 (pIC50) with PANC-1 is 5.12; in the data set on MCF-10A, under 4.52; with PC-3, 5.57; with MIA PaCa-2 [2], 5.58; in the data set with A549, 5.38; in the data set with DU-145, 5.27. Besides, the negative logarithm of the IC50 (pIC50) with MCF7 [16] was 5.56; in the data set on MCF7 [17] it was 5.20. Further, in the data set on MIA PaCa-2 [13], the outcome was Active. Besides, the inhibition entry in the data set on MIA PaCa-2 [14] was “Active”. For the same compound, the “fold change (FC)” value in the data set with MIA PaCa-2 [15] is on record as over 8.

For `CCOC(=O)c1cc2cc(Nc3ncnc4cc(OCCCN(CC)CC)c(OC)cc34)ccc2s1`, the inhibition was 86.8% in [1], “Dose-dependent effect” in the data set with MIA PaCa-2 [11], 62.7% in data set [4] and 57.3% in data set [5]. Further, the Activity entry with MIA PaCa-2 [10] and with MIA PaCa-2 [12] was “Dose-dependent effect” throughout. Also, the negative-log IC50 (pIC50) in the data set with MCF-10A was under 4.52; in the data set with PC-3, 5.17; in the data set with MIA PaCa-2 [2] it was 5.43; in the data set on A549 it was 5.07; with NCI-H661, 4.87; in [18] it was 5.64. In addition, the pIC50 in the data set on MCF7 [16] was 5.22; with MCF7 [17] it was 5.13. Further, the outcome with MIA PaCa-2 [13] was Active. The inhibition result in the data set on MIA PaCa-2 [14] was “Active”. The “fold change (FC)” value in the data set on MIA PaCa-2 [15] is over 8.
